Test results as given in ChEMBL document CHEMBL3877241 (J Med Chem, 2016).
Calls of active or inactive are those of the source. The calls are words filed in the database; no cut-off is given here.

Tests used:
[1] = biological target: T1, Tyrosine-protein kinase JAK2 (Homo sapiens, UniProt O60674); experiment: Inhibition of JAK2 (unknown origin) preincubated for 20 mins followed by [33P]ATP addition measured after 120 mins by Hotspot assay
MOLM-14 [2] = experiment: Induction of apoptosis in human MOLM14 cells assessed as early apoptotic cells at 3 uM after 48 hrs by Annexin-V FITC/propidium iodide staining based flow cytometry (reference value: 3.6 to 3.7%); type: functional
Procedure, shortened: (§1)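 MOLM-14 cells treated 48 h at the stated concentrations; doxorubicin as positive control. Stained with Annexin V-FITC and propidium iodide and analysed by flow cytometry (at least 10,000 events). Gated quadrants: Annexin V−/PI− viable, Annexin V+/PI− early apoptotic, Annexin V+/PI+ late apoptotic.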

MOLM-14 [3] = experiment: Induction of apoptosis in human MOLM14 cells assessed as necrotic cells at 0.75 uM after 48 hrs by Annexin-V FITC/propidium iodide staining based flow cytometry (reference value: 0.1%); type: functional; procedure, shortened: as §1
[4] = biological target: Tyrosine-protein kinase JAK3 (Homo sapiens, UniProt P52333); experiment: Inhibition of human JAK3 JH1 catalytic domain (I781 to S1124 residues) expressed in mammalian expression system by KINOMEScan assay
[5] = biological target: T1, Tyrosine-protein kinase JAK2; experiment: Inhibition of human JAK2 JH1 catalytic domain (A829 to G1132 residues) expressed in mammalian expression system assessed as residual activity at 100 nM by KINOMEScan assay relative to control
Procedure, shortened: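 DiscoveRx KINOMEscan competition binding against ATP sites in a 97-kinase panel, with compound at 100 nM. Binding reported as % of control.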

[6] = biological target: T2, Protein deacetylase HDAC6 (Homo sapiens) (UniProt Q9UBN7); experiment: Inhibition of HDAC6 in human KMS-12-BM cells assessed as increase in acetylated tubulin level at 2 times antiproliferative IC50 up to 48 hrs by immunoblot method; type: cell-based
T2 sequence (whole entry): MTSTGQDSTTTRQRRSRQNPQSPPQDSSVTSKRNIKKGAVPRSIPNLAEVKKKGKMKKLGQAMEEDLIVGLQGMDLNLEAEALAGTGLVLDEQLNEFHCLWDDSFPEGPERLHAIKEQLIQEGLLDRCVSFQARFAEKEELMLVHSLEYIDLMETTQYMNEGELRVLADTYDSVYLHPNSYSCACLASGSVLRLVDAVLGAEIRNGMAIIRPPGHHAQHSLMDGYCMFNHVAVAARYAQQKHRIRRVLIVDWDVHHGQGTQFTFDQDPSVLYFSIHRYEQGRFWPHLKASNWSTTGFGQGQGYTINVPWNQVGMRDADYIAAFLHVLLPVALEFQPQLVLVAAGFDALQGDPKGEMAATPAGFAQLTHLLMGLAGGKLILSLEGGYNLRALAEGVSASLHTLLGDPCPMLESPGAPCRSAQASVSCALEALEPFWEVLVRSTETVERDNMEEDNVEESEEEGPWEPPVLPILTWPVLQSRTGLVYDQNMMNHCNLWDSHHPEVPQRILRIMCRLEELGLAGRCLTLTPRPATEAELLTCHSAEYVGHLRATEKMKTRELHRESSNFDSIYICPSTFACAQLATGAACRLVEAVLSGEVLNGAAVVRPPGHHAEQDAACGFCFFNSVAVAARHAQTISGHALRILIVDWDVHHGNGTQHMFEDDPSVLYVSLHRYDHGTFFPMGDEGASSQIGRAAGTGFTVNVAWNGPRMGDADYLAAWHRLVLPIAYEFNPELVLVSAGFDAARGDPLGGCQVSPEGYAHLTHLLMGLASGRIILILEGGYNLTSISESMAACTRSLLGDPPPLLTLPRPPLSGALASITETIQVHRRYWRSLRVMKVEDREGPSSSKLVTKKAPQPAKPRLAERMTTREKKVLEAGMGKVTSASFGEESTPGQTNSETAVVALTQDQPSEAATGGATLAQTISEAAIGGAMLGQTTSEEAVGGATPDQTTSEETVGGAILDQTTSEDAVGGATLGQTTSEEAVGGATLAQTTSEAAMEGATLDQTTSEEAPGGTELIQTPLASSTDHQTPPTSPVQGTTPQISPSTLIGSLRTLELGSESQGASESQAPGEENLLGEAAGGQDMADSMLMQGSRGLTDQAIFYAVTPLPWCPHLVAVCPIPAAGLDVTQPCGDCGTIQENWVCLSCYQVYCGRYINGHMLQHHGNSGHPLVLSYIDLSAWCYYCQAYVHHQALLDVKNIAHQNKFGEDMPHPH
Procedure, shortened: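 KMS-12-BM or MOLM-14 cells (at least 3x10^6 per condition) treated at about 2x their proliferation IC50 in a time course of 0 to 48 h. Tubastatin (15 μM, 48 h) used as HDAC6 control. Lysates immunoblotted for acetyl-α-tubulin and acetyl-H3 (Lys9/Lys14); re-probed for α-tubulin and H3.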

[7] = biological target: Histone deacetylase 7 (Homo sapiens) (UniProt Q8WUI4); experiment: Inhibition of human recombinant N-terminal GST-tagged HDAC7 (518 to 991 residues) expressed in insect cells at 10 uM preincubated with enzyme followed by […] addition measured after 2 hrs by fluorescence assay relative to control
Procedure, shortened: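 HDAC enzyme in Tris-HCl pH 8.0 buffer with NaCl, KCl and MgCl2 was pre-incubated with compound from DMSO. Substrate was then added and the reaction ran 2 h at 30 °C. It was stopped with developer containing trichostatin A, and fluorescence (Ex/Em 360/460 nm) was read at plateau. Single test concentration 10 µM.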

[8] = Growth inhibition of human HL60 cells at 4 uM relative to control; type: functional; settings: HL-60, read-out: GI
[9] = biological target: Histone deacetylase 9 (Homo sapiens) (UniProt Q9UKV0); experiment: Inhibition of HDAC9 (unknown origin) at 10 uM preincubated with enzyme followed by acetyl-Lys(trifluoroacetyl)-AMC substrate addition measured after 2 hrs by fluorescence assay relative to control
Procedure, shortened: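 Fluorogenic HDAC assay in 50 mM Tris-HCl pH 8.0, 137 mM NaCl, 2.7 mM KCl, 1 mM MgCl2. Enzyme pre-incubated with compound delivered in DMSO. Substrate then added: Arg-His-Lys(Ac) at 50 μM for most isoforms, or acetyl-Lys(trifluoroacetyl)-AMC for class IIa. Incubated 2 h at 30 °C, stopped with developer plus trichostatin A, read at Ex/Em 360/460 nm at endpoint. IC50 from 10-dose curves.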

[10] = Antiproliferative activity against human MCF7 cells after 72 hrs by MTT assay; type: functional, cell-based; settings: MCF7, 72 h
[11] = biological target: Mitogen-activated protein kinase 8 (Homo sapiens, UniProt P45983); experiment: Inhibition of full length human MAPK8 (M1 to Q384 residues) expressed in mammalian expression system by KINOMEScan assay
Mitogen-activated protein kinase 8, sequence (P45983 whole entry, the tested form may be a part): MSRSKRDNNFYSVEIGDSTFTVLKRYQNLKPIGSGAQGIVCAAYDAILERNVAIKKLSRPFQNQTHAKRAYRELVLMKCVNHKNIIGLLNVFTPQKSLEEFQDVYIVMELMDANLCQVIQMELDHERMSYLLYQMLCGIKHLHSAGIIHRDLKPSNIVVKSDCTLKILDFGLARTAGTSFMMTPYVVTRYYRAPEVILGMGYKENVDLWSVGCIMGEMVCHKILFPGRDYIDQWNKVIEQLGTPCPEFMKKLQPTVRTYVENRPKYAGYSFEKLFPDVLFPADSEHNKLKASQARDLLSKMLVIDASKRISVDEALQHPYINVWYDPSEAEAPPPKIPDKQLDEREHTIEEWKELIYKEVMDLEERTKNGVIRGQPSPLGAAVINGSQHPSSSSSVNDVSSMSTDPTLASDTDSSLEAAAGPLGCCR

T1 sequence (O60674 whole entry): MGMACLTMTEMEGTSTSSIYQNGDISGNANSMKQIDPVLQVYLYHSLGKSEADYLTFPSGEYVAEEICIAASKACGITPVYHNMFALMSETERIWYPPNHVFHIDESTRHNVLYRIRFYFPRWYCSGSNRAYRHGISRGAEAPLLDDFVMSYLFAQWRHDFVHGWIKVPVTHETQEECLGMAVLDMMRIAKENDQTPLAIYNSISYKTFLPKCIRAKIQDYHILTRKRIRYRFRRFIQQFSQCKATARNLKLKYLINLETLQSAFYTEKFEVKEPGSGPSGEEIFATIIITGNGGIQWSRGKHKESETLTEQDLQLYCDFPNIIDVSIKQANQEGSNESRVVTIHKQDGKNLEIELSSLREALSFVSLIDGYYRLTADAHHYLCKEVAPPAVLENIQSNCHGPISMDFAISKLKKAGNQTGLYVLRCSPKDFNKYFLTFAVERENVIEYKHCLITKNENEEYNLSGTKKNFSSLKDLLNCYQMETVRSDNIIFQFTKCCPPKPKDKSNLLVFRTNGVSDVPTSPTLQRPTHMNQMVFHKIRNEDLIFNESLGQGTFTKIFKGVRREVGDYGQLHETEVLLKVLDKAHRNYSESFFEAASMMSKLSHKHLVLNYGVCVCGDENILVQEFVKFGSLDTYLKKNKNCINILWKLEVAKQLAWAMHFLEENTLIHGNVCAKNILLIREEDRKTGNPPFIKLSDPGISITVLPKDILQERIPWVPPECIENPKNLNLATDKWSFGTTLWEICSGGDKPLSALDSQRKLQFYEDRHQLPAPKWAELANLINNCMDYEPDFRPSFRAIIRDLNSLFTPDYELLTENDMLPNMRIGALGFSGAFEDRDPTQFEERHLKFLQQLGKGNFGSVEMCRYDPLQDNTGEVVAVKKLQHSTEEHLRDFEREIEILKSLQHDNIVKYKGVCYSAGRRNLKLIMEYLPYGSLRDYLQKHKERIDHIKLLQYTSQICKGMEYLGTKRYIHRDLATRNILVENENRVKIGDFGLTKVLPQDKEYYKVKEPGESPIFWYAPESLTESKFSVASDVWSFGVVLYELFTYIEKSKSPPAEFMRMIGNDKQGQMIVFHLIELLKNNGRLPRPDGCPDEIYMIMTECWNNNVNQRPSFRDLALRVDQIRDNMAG
Histone deacetylase 9 (Homo sapiens), sequence (Q9UKV0 whole entry, canonical isoform): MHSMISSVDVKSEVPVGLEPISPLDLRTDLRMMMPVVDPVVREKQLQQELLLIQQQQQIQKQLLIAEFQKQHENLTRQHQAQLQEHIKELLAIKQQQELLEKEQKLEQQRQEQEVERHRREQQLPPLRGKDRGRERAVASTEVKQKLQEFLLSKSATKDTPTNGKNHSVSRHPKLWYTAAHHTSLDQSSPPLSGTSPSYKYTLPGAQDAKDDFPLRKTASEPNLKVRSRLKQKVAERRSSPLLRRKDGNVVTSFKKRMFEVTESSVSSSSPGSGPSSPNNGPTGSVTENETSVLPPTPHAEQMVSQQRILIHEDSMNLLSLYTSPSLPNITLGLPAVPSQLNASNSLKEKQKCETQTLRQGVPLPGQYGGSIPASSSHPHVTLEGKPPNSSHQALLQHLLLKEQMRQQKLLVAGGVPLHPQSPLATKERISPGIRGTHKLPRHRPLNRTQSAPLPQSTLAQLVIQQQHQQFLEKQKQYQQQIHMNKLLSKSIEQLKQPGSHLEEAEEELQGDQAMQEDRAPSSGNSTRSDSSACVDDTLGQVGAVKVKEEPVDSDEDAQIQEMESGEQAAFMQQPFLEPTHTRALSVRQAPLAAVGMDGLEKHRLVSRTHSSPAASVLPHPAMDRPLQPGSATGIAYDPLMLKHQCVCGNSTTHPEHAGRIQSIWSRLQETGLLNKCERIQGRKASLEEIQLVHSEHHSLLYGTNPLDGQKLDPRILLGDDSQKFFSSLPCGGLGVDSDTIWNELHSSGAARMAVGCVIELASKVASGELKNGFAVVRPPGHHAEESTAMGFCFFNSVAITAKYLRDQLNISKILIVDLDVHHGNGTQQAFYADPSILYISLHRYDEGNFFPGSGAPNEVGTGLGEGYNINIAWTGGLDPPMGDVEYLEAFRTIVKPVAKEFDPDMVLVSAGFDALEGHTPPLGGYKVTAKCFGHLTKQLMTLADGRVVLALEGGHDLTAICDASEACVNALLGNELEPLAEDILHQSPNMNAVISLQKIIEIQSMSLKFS
Histone deacetylase 7 (Homo sapiens), sequence (Q8WUI4 whole entry, the tested form may be a part): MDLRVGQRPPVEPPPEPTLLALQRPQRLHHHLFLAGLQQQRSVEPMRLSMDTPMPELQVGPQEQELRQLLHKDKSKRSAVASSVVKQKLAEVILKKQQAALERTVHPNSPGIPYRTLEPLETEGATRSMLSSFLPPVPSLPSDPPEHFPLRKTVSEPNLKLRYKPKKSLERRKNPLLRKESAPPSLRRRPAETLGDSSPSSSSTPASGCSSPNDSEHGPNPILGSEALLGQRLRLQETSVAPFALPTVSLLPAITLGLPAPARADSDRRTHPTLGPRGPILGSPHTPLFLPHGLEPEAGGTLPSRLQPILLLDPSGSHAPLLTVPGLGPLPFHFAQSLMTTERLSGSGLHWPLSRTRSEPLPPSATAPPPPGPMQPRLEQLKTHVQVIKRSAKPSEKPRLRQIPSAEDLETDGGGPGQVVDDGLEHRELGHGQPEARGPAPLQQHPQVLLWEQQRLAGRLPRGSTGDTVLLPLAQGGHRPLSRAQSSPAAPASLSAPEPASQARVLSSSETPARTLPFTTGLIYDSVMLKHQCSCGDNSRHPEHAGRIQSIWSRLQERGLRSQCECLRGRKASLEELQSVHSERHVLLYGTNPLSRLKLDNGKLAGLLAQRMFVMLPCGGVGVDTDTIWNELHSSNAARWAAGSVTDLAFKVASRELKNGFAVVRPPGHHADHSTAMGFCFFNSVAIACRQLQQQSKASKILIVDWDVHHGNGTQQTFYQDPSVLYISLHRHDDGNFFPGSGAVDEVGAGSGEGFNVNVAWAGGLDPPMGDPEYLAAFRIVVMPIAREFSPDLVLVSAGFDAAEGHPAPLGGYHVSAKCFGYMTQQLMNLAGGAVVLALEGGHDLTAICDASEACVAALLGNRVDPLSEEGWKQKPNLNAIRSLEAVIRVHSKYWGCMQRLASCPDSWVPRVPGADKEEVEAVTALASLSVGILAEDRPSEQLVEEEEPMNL
Tyrosine-protein kinase JAK3, sequence (P52333 whole entry, the tested form may be a part): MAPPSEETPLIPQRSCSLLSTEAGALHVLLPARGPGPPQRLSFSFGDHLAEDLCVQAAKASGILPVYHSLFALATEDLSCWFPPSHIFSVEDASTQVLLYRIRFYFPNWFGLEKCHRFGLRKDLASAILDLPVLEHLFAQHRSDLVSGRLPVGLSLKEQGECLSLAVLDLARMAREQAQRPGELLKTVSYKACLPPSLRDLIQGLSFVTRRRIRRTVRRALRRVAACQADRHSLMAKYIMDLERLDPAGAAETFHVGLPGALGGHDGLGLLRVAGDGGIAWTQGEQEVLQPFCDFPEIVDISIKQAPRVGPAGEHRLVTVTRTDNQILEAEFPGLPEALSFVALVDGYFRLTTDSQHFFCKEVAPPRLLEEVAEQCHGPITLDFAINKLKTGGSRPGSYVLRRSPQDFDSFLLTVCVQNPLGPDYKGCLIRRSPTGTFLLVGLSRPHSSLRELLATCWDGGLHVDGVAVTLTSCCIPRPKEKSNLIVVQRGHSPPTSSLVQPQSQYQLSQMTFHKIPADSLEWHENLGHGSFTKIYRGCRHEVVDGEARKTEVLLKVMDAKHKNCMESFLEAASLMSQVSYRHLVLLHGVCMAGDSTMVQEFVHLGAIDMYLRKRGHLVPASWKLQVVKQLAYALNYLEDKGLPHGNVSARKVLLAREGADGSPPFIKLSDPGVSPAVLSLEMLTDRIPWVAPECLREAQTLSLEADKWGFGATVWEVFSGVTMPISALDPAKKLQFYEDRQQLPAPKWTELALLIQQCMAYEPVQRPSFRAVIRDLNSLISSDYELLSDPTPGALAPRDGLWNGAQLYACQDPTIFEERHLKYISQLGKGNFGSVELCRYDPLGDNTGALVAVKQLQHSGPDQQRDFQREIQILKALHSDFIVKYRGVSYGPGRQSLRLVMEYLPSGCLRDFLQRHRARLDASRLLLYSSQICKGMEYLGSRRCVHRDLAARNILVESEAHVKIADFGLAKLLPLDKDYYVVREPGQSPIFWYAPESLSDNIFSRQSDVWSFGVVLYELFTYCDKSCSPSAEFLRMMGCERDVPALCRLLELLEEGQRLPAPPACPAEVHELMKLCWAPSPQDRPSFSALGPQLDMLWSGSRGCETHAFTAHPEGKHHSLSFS

Compound: O=C(CCCCCCOc1ccc2cc1COC/C=C/COCc1cccc(c1)-c1ccnc(n1)N2)NO
- IC50 [1]: 1.4 nM
- Activity (MOLM-14 [2]): 24.4%
- Activity (MOLM-14 [3]): 0%
- IC50 [4]: 10 to 1000 nM
- Activity [5]: 0%
- inhibition [6]: Active
- inhibition [7]: 1.3%
- inhibition of growth at 4 µM [8]: 47%
- inhibition [9]: 14%
- IC50 [10]: 1470 nM
- IC50 [11]: 1000 to 10000 nM
